Common to all, as to experiment: coupled photometric phosphate release assay
What all share (format): biochemical, synthetic construct
Holding throughout (conditions): 100 mM Tris/HCl pH 7.8, 5 mM MgCl2, 25°C

Assay [1] relates to Anc7. The method in brief: (§1)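 Ancestral enzyme expressed in E. coli BW25113 (0.5 mM IPTG, overnight at 20°C). Purified by Ni affinity chromatography and size exclusion in 50 mM Tris/HCl pH 7.5, 400 mM NaCl, 2 mM MgCl2. Phosphate release coupled with 0.5 mM inosine, 0.25 U/ml purine nucleoside phosphorylase and 2.5 U/ml xanthine oxidase, at varied substrate concentrations. Reaction started with enzyme. Km fitted to Michaelis–Menten from initial slopes.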

Assay [2] relates to Anc6. A digest of the protocol:
as §1

Assay [3] has as its system Anc5. The method in brief:
as §1

One molecule from PMC9798254 (Protein Science : A Publication of the Protein Society, 2023) can be followed below.

`N[C@H](COP(=O)(O)O)Cc1c[nH]cn1` [HolP]: the Km was determined as 122 ± 31 µM in assay [1], 59 ± 12 µM in assay [2] and 698 ± 123 µM in assay [3].
